Published values from different studies.
Lines come from different studies, so protocols differ.
Organism: Mycolicibacterium smegmatis
Effect on: microbial growth

CCOc1ccc(-c2c[nH]c(N)n2)cc1  MIC (ATCC700084 MC^2155; 48 h): 200 µM
CC(=O)O[C@H]1C[C@@]2(C)[C@@H](C[C@@H](O)[C@H]3[C@@]4(C)CC[C@@H](O)[C@@H](C)[C@@H]4CC[C@@]32C)/C1=C(\CCC=C(C)C)C(=O)O  MIC (resazurin; MC^2155; 24 h): 50 µg/mL
CCCCCOc1ccc(-c2c[nH]c(N)n2)cc1  MIC (ATCC700084 MC^2155; 48 h): 150 µM
CO[C@@H]1[C@@H](OC(N)=O)[C@@H](O)[C@H](Oc2ccc3c(O)c(NC(=O)c4ccc(O)c(CC=C(C)C)c4)c(=O)oc3c2C)OC1(C)C  MIC (resazurin; MC^2155; 24 h): 8 µg/mL
NC[C@@H]1O[C@H](O[C@H]2[C@@H](O)[C@H](O[C@@H]3[C@@H](O)[C@H](N)C[C@H](N)[C@H]3O[C@H]3O[C@H](CO)[C@@H](O)[C@H](O)[C@H]3N)O[C@@H]2CO)[C@H](N)[C@@H](O)[C@@H]1O  MIC (broth dilution; 72 h): 0.5 µg/mL
Cc1ccc(Nc2nc(-c3cc(C(=O)Nc4ccc(O)cc4)no3)cs2)cc1  MIC (MC2155): > 64 µg/mL
CCCCCC[C@H](CN1CCC(COc2cccc(C(=NOC)c3ccc(Cl)cc3)c2)CC1)OC(N)=O  MIC (agar dilution): 6.5 µg/mL
Cc1ccc(Nc2nc(-c3cc(C(=O)Nc4ccsc4)no3)cs2)cc1  MIC (MC2155): > 64 µg/mL
CCCOc1ccc(-c2c[nH]c(N)n2)cc1  MIC (ATCC700084 MC^2155; 48 h): 100 µM
C[C@H]1COc2c(N3CCN(C)CC3)c(F)cc3c(=O)c(C(=O)O)cn1c23  MIC (resazurin; MC^2155; 24 h): 0.14 µg/mL
Cc1ccc(Nc2nc(-c3cc(C(=O)Nc4cccc(C)n4)no3)cs2)cc1  MIC (MC2155): > 64 µg/mL
CC[C@H]1OC(=O)[C@H](C)[C@@H](O[C@H]2C[C@@](C)(OC)[C@@H](O)[C@H](C)O2)[C@H](C)[C@@H](O[C@@H]2O[C@H](C)C[C@H](N(C)C)[C@H]2O)[C@](C)(OC)C[C@@H](C)C(=O)[C@H](C)[C@@H](O)[C@]1(C)O  MIC (resazurin; MC^2155; 24 h): 0.36 µg/mL
NC[C@H]1O[C@H](O[C@H]2[C@H](O)[C@@H](O[C@H]3O[C@H](CO)[C@@H](O)[C@H](N)[C@H]3O)[C@H](N)C[C@@H]2N)[C@H](N)C[C@@H]1O  MIC (broth dilution; 72 h): 1 µg/mL
CCOCCOc1ccc(-c2c[nH]c(N)n2)cc1  MIC (ATCC700084 MC^2155; 48 h): > 200 µM
Cl.N=C(N)N/N=C/c1ccc(-c2ccc(/C=N/Nc3ccccc3Cl)cc2)cc1  MIC (MC2155): 1.7 µg/mL
CO/N=C(\C(=O)N[C@@H]1C(=O)N2C(C(=O)O)=C(COC(C)=O)CS[C@H]12)c1csc(N)n1  MIC (resazurin; MC^2155; 24 h): 75 µg/mL
CCCCc1ccc(-c2c[nH]c(N)n2)cc1  MIC (ATCC700084 MC^2155; 48 h): 150 µM
